ChEMBL document CHEMBL1781999, “Lead optimization of aryl and aralkyl amine-based triazolopyrimidine inhibitors of Plasmodium falciparum dihydroorotate dehydrogenase with antimalarial activity in mice” (J Med Chem, 2011)
≈ marks a conversion by molar mass, not a printed value. Calls of active or inactive are those of the source. The calls are words filed in the database; no cut-off is given here.

What was measured:
[1] = Inhibition of His6-tagged recombinant Plasmodium berghei dihydroorotate dehydrogenase expressed in Escherichia coli using L-dihydroorotate as substrate after 10 to 15 mins by DCIP dye-based assay; conditions: in the assay text read “5 to 10 mins” for “10 to 15 mins”
Summary of the method: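 Truncated soluble enzyme lacking the N-terminal membrane domain. Final concentrations: 0.2 mM L-dihydroorotate, 0.02 mM CoQD, 0.12 mM DCIP. Reaction started with 10 nM enzyme and read at 600 nm for 5–10 min at 20 °C. Inhibitor 0.01–100 μM in 3-fold steps, in triplicate. IC50 from a three-parameter fit of vi/vo from initial rates.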

Plasmodium falciparum [2] = assay: Antimalarial activity against Plasmodium falciparum 3D7 infected in human A positive erythrocytes by [3H]hypoxanthine uptake assay in presence of serum in medium; assay type: functional, organism-based
Summary of the method: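 Growth read by [3H]-hypoxanthine uptake. Each concentration run in quadruplicate and fitted to a four-parameter variable-slope log[I]-response model for 50% growth inhibition.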

Plasmodium falciparum [3] = assay: Antimalarial activity against Plasmodium falciparum 3D7 infected in human A positive erythrocytes by [3H]hypoxanthine uptake assay in presence of serum in medium albumax; assay type: functional, organism-based
[4] = Partition coefficient, log D of the compound at pH 7.4 by UV-HPLC analysis; conditions: octanol/water
[5] = Aqueous solubility of the compound in phosphate buffer at pH 6.5; assay type: physicochemical; conditions: phosphate buffer, read-out: solubility
Summary of the method: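 Non-equilibrium solubility. Concentrated DMSO stocks were diluted into pH 6.5 phosphate buffer (final DMSO 1% v/v) and precipitation was monitored by nephelometry. Solubility is given as the concentration range just before a turbidity signal rose above background.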

[6] = Plasma protein binding in human by albumin chromatographic method; assay type: ADME, cell-free; conditions: read-out: PPB (converted)
Liver microsomes = assay: Intrinsic clearance in human liver microsome assessed per mg of protein at 1 uM after 60 mins by LC-MS analysis; assay type: ADME; conditions: microsomes, 1 h, 1 µM
Summary of the method: (§1)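 Microsomal stability. Compound at 1 μM with liver microsomes (0.4 mg/mL protein) in 0.1 M phosphate pH 7.4 at 37 °C. Started with an NADPH-regenerating system plus MgCl2; controls lacked NADPH. Quenched with cold acetonitrile at time points up to 60 min. Parent loss measured by LC-MS and fitted to exponential decay to give CLint.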

Liver = assay: Intrinsic clearance in mouse liver microsome assessed per mg of protein at 1 uM after 60 mins by LC-MS analysis; assay type: ADME; conditions: microsomes, 1 h; summary of the method: as §1
[7] = Plasma protein binding in rat by ultracentrifugation analysis; assay type: ADME, cell-free; conditions: read-out: PPB (converted)
Summary of the method: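 Rat plasma spiked at 200 and 2000 ng/mL, then ultracentrifuged at 223,000 × g for 4.2 h at 37 °C. Free drug in the supernatant plasma water was compared with total drug in non-centrifuged plasma kept at 37 °C for the same time, giving fraction bound.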

Mus musculus [8] = assay: Cmax in Swiss mouse at 20 mg/kg, po measured after 24 hrs by LC-MS analysis; assay type: ADME, organism-based; set-up: dose 20 mg/kg, route oral; conditions: in vivo
Summary of the method: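 Non-fasted male Swiss outbred mice given a single oral gavage dose in 0.5% w/v sodium carboxymethylcellulose, 0.5% v/v benzyl alcohol, 0.4% v/v Tween 80. One mouse per time point, cardiac blood under isoflurane, sampling to 24 h. Plasma stabilized, acetonitrile-precipitated, quantified by LC-MS against blank-plasma standards; Cmax read from concentration-time profile.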

Mus musculus [9] = assay: Time duration above 1 uM plasma concentration in Swiss mouse at 20 mg/kg, po; assay type: ADME, organism-based; set-up: dose 20 mg/kg, route oral; conditions: in vivo
Summary of the method: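 Non-fasted male Swiss outbred mice given a single gavage dose in suspension (0.5% Na-CMC, 0.5% benzyl alcohol, 0.4% Tween 80). One mouse per time point; blood taken by cardiac puncture under isoflurane into stabilizer over 24 h. Plasma measured by LC-MS; time above 1 μM read directly from the concentration-time profile.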

Mus musculus [10] = assay: Toxicity in Swiss mouse assessed as adverse effect at 20 mg/kg, po measured after 24 hrs; assay type: organism-based; set-up: dose 20 mg/kg, route oral; conditions: in vivo
Rattus norvegicus [11] = assay: Toxicity in Sprague-Dawley rat assessed as adverse effects at 20 mg/kg, po; assay type: organism-based; set-up: dose 20 mg/kg, route oral; conditions: in vivo
Summary of the method: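 Male Sprague Dawley rats, fasted overnight, given compound as a 10 min IV jugular infusion (solution) or by oral gavage (suspension), n=2 per group. Monitored through 24 h of cannula blood sampling.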

Mus musculus [12] = assay: Toxicity in Plasmodium berghei ANKA NK65 infected Swiss Webster mouse assessed as adverse effect at 3 to 100 mg/kg, po qd for 4 days; assay type: organism-based; set-up: dose 3-100 mg/kg, route oral; conditions: in vivo, 96 h
Summary of the method: (§2)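 Female Swiss Webster mice, 8-10 weeks old (20-22 g), infected intraperitoneally with 2 × 10^7 P. berghei NK65 ANKA-infected erythrocytes. Oral doses in CMC vehicle (200 μL), first given 3 h post-infection, then at 24, 48 and 72 h. Parasitemia followed daily from 24 h by light microscopy at 1000× oil immersion, counting ≥10 fields of >100 erythrocytes. Mice losing ≥20% body weight were euthanized.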

Mus musculus [13] = assay: Toxicity in Plasmodium berghei ANKA NK65 infected Swiss Webster mouse assessed as adverse effect at 50 mg/kg, po bid for 4 days; assay type: organism-based; set-up: dose 50 mg/kg, route oral; conditions: in vivo, 96 h
Plasmodium berghei ANKA [14] = assay: Antimalarial activity against Plasmodium berghei ANKA NK65 infected in Swiss Webster mouse assessed as complete cure of animal at 100 mg/kg, po qd measured on day 7 by light microscopic analysis; assay type: functional, organism-based; set-up: dose 100 mg/kg; summary of the method: as §2
Plasmodium berghei ANKA [15] = assay: Antimalarial activity against Plasmodium berghei ANKA NK65 infected in Swiss Webster mouse assessed as complete cure of animal at 50 mg/kg, po bid measured on day 7 by light microscopic analysis; assay type: functional, organism-based; set-up: dose 50 mg/kg
Rattus norvegicus [16] = species on record: Rattus norvegicus; assay: Toxicity in Sprague-Dawley rat assessed as adverse effects; conditions: in vivo
[17] = biological target: Dihydroorotate dehydrogenase (quinone), mitochondrial (Homo sapiens, UniProt Q02127); assay: Inhibition of His6-tagged recombinant human dihydroorotate dehydrogenase expressed in Escherichia coli using L-dihydroorotate as substrate after 5 to 10 mins by DCIP dye-based assay
[18] = biological target: T1, Dihydroorotate dehydrogenase (Plasmodium falciparum, UniProt Q54A96); assay: Inhibition of His6-tagged recombinant Plasmodium falciparum dihydroorotate dehydrogenase expressed in Escherichia coli using L-dihydroorotate as substrate after 5 to 10 mins by DCIP dye-based assay
T1 sequence (Q54A96 whole entry): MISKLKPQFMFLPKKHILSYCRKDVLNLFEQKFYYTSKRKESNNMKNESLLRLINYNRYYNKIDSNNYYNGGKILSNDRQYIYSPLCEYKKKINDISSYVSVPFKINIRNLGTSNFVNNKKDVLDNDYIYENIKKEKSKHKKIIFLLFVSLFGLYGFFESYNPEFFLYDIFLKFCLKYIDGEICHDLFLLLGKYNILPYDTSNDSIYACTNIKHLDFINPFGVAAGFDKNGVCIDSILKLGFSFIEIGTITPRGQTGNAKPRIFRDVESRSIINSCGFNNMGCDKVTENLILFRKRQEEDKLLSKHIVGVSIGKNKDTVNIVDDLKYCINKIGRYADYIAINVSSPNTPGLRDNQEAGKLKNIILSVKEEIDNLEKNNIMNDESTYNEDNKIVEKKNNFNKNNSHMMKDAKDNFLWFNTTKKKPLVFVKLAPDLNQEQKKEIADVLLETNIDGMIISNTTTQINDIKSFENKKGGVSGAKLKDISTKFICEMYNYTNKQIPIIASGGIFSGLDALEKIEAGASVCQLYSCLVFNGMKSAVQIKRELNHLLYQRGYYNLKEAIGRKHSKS

Chain of Dihydroorotate dehydrogenase (quinone), mitochondrial (Q02127 whole entry): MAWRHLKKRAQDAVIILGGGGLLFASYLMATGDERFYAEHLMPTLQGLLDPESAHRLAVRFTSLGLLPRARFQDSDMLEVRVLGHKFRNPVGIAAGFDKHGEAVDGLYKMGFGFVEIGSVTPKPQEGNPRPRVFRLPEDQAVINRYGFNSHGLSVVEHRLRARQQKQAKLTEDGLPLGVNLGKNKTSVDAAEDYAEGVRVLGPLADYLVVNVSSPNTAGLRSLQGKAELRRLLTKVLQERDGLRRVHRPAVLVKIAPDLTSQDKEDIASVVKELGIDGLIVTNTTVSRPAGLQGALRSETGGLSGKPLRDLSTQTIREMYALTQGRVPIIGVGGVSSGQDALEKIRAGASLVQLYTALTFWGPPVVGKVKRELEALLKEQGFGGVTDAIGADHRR

SMILES	IC50 [1] [nM]	EC50 (Plasmodium falciparum [2]) [nM]	EC50 (Plasmodium falciparum [3]) [nM]	logD [4]	solubility [5] [µM]	fraction unbound [6]	CL (Liver microsomes) [µL/min/mg]	CL (Liver) [µL/min/mg]	fraction unbound [7]	Cmax (Mus musculus [8]) [µM]	Time (Mus musculus [9]) [h]	Activity (Mus musculus [10])	Activity (Rattus norvegicus [11])	Activity (Mus musculus [12])	Activity (Mus musculus [13])	Activity (Plasmodium berghei ANKA [14])	Activity (Plasmodium berghei ANKA [15])	Activity (Rattus norvegicus [16])	IC50 [17] [µM]	IC50 [18] [nM]
Cc1cc(Nc2ccc(S(F)(F)(F)(F)F)cc2)n2ncnc2n1	280	1300	180	3	71 (≈ 24.9 µg/mL)	0.046	< 5	< 6	0.048	12	18	Non-toxic	Non-toxic	Non-toxic	Non-toxic	inactive	inactive	Non-toxic	> 100	130
Cc1cc(Nc2cc(F)c(C(F)(F)F)c(F)c2)n2ncnc2n1	280	1100	220	2.9	9 (≈ 2.96 µg/mL)	0.034	< 5	< 6	0.027	33	19	Non-toxic	Non-toxic	Non-toxic	Non-toxic	inactive	inactive	Non-toxic	> 30	190
